# The sample as a whole holds a higher share of hits than the screen did.
# YB-1 expression: YB-1 expression inhibition | actives 0.37% (n = 30,000) | delta delta Cp (YB-1 minus CDIP) (test concentration not listed) | U2OS, qRT-PCR YB-1 vs CDIP delta delta Cp, 16 h; hits give high values; zero = DMSO, each unit about twofold | AID 434959;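 active = delta delta Cp rounded down to an integer at or above 3, about 3 SD of DMSO wells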;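 also: higher means less YB-1 transcript or more CDIP transcript relative to DMSO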
# INS-1E ATP HTS: preserves ATP levels in cytokine-treated INS-1E cells; INS-1E cytokine-induced death, ATP luminescence, 48 h; normalised: neutral wells 0, positive control 100; protection from cytokine-induced ATP loss, % at 10 µM; actives 0.1% (n = 20,000); AID 488910;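 active = mean replicate protection from cytokine-induced ATP loss at least 50% and at least 75% of replicates each reaching 50%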
#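 Test system: INS-1E rat cells | Quantity: 8000 cells per well | Medium: Phenol-red-free RPMI with 5% fetal bovine serum | Reagent: Cytokine cocktail of IFN-γ, TNF-α and IL-1β | Doses: One compound concentration, pin transfer | Timing: 48 h co-treatment, 10 min post-lysis read | Technique: Luminescent ATP assay (CellTiter-Glo)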
# T cruzi intra: blocks T. cruzi growth inside host cells | activity score (inhibition), % at 5.01 µM | intracellular Trypanosoma cruzi in host cells, plate reader | actives 4.9% (n = 22,000); in the data active = activity score above about 55%;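 also: parasites and compound incubated about four days before reading; 0% = median of neutral control wells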
# An asterisk follows results filed as active; · = not tested or not shown.
SMILES,YB-1 expression,INS-1E ATP HTS,T cruzi intra
C[C@@H]1CN([C@H](C)CO)C(=O)Cc2cc(NS(=O)(=O)c3ccc(Cl)cc3)ccc2O[C@@H]1CN(C)Cc1ccncc1,-0.216,-0.3,76.4*
C[C@@H]1CCCCO[C@H](CN(C)S(=O)(=O)c2ccccc2)[C@@H](C)CN([C@H](C)CO)C(=O)c2cc(NC(=O)CCCCCC(=O)Nc3ccccc3N)ccc2O1,0.498,-0.5,-8.3
COC(=O)[C@]1(Cc2ccccc2CN=[N+]=[N-])N=C(c2ccc(OCCCO)cc2)O[C@@H]1c1ccccc1,-0.0584,·,·
C[C@@H]1CCCCO[C@H](CN(C)Cc2ccc(C(=O)O)cc2)[C@@H](C)CN([C@H](C)CO)C(=O)c2cc(NC(=O)Nc3ccc4c(c3)OCO4)ccc2O1,-0.161,9.8,-6.8
C[C@H](CO)N1C[C@H](C)[C@H](CN(C)S(=O)(=O)c2ccccc2)Oc2ccc(NS(=O)(=O)c3ccc(Cl)cc3)cc2CC1=O,-0.0316,4.0,-5.6
C[C@H]1CN([C@@H](C)CO)C(=O)c2cc(NC(=O)CCCN(C)C)ccc2O[C@H]1CN(C)C(=O)NC1CCCCC1,0.205,4.9,-5.3
COc1ccc([Si](C)(C)[C@@H]2[C@@H](CC(=O)N3CCC[C@H]3CO)O[C@]3(C(=O)N(Cc4ccc(I)cc4)c4ccccc43)[C@H]2C)cc1,0.171,·,·
COc1ccc(Br)cc1/C=N/NC(=O)c1cccc(C(=O)NO)c1,-0.0785,-6.0,-23.5
COc1ccc(NC(=O)Nc2cccc3c2O[C@@H](CN(C)S(=O)(=O)c2ccc(C)cc2)[C@@H](C)CN([C@H](C)CO)C3=O)cc1,0.44,-9.5,-26.4
Cc1noc(C)c1S(=O)(=O)N(C)C[C@H]1Oc2ccc(NC(=O)Nc3ccc(C(F)(F)F)cc3)cc2CC(=O)N([C@@H](C)CO)C[C@H]1C,-0.134,1.0,65.8*
C[C@@H]1CN([C@H](C)CO)C(=O)c2cccc(NC(=O)c3nc4ccccc4s3)c2O[C@H]1CN(C)Cc1ccc(-c2ccccc2)cc1,-0.367,-20.4,46.5
C[C@H](CO)N1C[C@H](C)[C@H](CN(C)Cc2ccc(Cl)c(Cl)c2)Oc2c(NC(=O)c3nc4ccccc4s3)cccc2C1=O,-0.125,-40.8,60.5*
C[C@H]1CN([C@@H](C)CO)C(=O)Cc2cc(NS(=O)(=O)c3ccccc3)ccc2O[C@@H]1CN(C)Cc1ccc(-c2ccccc2)cc1,0.0198,-14.0,74.9*
O=C1N(CCS(=O)(=O)c2ccccc2)Cc2ccccc2C[C@@]12COC(c1ccc(OCCCO)cc1)=N2,0.171,·,·
C[C@@H]1CN([C@@H](C)CO)C(=O)Cc2cc(NC(=O)Nc3ccc(C(F)(F)F)cc3)ccc2O[C@@H]1CN(C)C(=O)Nc1ccc(C(F)(F)F)cc1,-0.136,-11.3,76.1*
Cc1cc(C)c(COc2ccc3c(c2C)OC(C)(C)CC3=O)c(C)c1,0.312,·,·
C[C@H]1CN([C@@H](C)CO)C(=O)c2cccc(NC(=O)c3nc4ccccc4s3)c2O[C@H]1CN(C)Cc1ccccc1,0.214,-17.2,12.2
C[C@H]1CN([C@@H](C)CO)C(=O)c2cc(NC(=O)Nc3ccc(C(F)(F)F)cc3)ccc2O[C@H]1CN(C)Cc1ccc(-c2ccccc2)cc1,-0.188,-53.8,58.0*
Cc1noc(C)c1S(=O)(=O)N(C)C[C@H]1Oc2ccc(NC(=O)Nc3ccccc3)cc2CC(=O)N([C@@H](C)CO)C[C@@H]1C,-0.308,4.6,-9.6
C[C@@H]1CN([C@H](C)CO)C(=O)c2cccc(NC(=O)c3ccc(-c4nccs4)cc3)c2O[C@H]1CN(C)C(=O)Nc1ccc(C(F)(F)F)cc1,-0.794,-3.9,76.9*
C[C@H]1CN([C@@H](C)CO)C(=O)c2cccc(NC(=O)Nc3ccc(F)cc3)c2O[C@@H]1CN(C)Cc1ccc(C(F)(F)F)cc1,-0.182,-11.1,13.2
C[C@@H]1CN([C@H](C)CO)C(=O)Cc2cc(NS(C)(=O)=O)ccc2O[C@@H]1CN(C)Cc1ccc2c(c1)OCO2,0.0601,1.5,-10.5
C[C@@H]1CN([C@H](C)CO)C(=O)c2cccc(NC(=O)Nc3ccc(C(F)(F)F)cc3)c2O[C@H]1CN(C)Cc1ccc(C(F)(F)F)cc1,-0.591,9.6,37.4
C[C@@H]1CN([C@H](C)CO)C(=O)c2cccc(NS(=O)(=O)c3ccccc3)c2O[C@H]1CN(C)S(=O)(=O)c1ccccc1,-0.497,1.4,-6.1
Cc1noc(C)c1S(=O)(=O)Nc1ccc2c(c1)CC(=O)N([C@@H](C)CO)C[C@@H](C)[C@@H](CN(C)Cc1ccc(C(=O)Nc3ccccc3N)cc1)O2,0.369,-4.7,71.0*
Cc1ccc(S(=O)(=O)Nc2ccc3c(c2)CC(=O)N([C@@H](C)CO)C[C@H](C)[C@@H](CN(C)S(=O)(=O)c2ccccc2)O3)cc1,0.123,5.3,-0.7
